Active and inactive are the calls of the source. The calls are words filed in the database; no cut-off is given here.
How the values were obtained:
[1] = target: T1, Prostaglandin D2 receptor (Homo sapiens, UniProt Q13258); experiment: Displacement of [3H]-PGD2 from human Prostanoid DP receptor expressed in human HEK293 cells by scintillation counter in presence of 0.5% bovine serum albumin; type: cell-based
T1 sequence (Q13258 whole entry): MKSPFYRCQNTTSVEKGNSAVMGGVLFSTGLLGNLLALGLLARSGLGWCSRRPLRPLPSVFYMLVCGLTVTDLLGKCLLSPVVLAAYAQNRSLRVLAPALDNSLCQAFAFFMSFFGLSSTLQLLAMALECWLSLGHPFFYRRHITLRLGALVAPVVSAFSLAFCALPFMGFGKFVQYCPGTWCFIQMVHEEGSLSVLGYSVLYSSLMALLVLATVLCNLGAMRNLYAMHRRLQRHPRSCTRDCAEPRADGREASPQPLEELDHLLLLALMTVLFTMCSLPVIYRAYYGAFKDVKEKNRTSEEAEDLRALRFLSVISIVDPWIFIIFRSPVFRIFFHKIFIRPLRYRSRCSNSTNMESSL
Procedure, shortened: (§1)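 [3H]-PGD2 incubated with HEK-293 cells stably expressing human DP, with increasing compound concentrations; binding buffer held 0.5% BSA or 50% human plasma. Means of three experiments, standard deviation ±30%.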

[2] = target: T1, Prostaglandin D2 receptor; experiment: Displacement of [3H]-PGD2 from human Prostanoid DP receptor expressed in human HEK293 cells by scintillation counter in presence of 50% human plasma; type: cell-based; procedure, shortened: as §1
[3] = target: T2, Prostaglandin D2 receptor 2 (Homo sapiens, UniProt Q9Y5Y4); experiment: Displacement of [3H]-PGD2 from human CRTH2 receptor expressed in human HEK293 cells by scintillation counter in presence of 50% human plasma; type: cell-based
T2 sequence (Q9Y5Y4 whole entry): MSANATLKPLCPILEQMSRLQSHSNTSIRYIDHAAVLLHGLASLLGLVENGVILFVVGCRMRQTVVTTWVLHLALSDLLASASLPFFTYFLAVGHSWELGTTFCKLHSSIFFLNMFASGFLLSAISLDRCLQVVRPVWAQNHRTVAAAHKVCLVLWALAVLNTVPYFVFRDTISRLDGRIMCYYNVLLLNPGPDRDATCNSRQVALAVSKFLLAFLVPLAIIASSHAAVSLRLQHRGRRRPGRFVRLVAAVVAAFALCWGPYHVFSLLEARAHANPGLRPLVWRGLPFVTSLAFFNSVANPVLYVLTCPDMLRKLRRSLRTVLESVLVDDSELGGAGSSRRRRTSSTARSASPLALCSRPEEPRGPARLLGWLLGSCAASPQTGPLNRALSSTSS

[4] = target: T2, Prostaglandin D2 receptor 2; experiment: Displacement of [3H]-PGD2 from human CRTH2 receptor expressed in human HEK293 cells by scintillation counter in presence of 0.5% bovine serum albumin; type: cell-based
[5] = Plasma concentration in guinea pig at 1 mg/kg, sc after 4 hrs; type: ADME, organism-based, Cavia porcellus; set-up: dose 1 mg/kg, route subcutaneous
Procedure, shortened: (§2)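 Guinea pig plasma drug levels taken 4 h after sc dosing, in the PGD2 aerosol airway-constriction study; n = 4 animals per group.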

[6] = Antagonist activity at guinea pig Prostanoid DP receptor in whole blood by cAMP assay; type: functional; settings: Cavia porcellus
[7] = Plasma concentration in guinea pig at 10 mg/kg, sc after 4 hrs; type: ADME, organism-based, Cavia porcellus; set-up: dose 10 mg/kg, route subcutaneous; procedure, shortened: as §2
Cavia porcellus [8] = experiment: Inhibition of PGD2-induced airway constriction in guinea pig model at 0.3 to 10 mg/kg, sc administered 4 hrs prior to aerosolized PGD2 challenge; type: functional, organism-based
Procedure, shortened: (§3)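 Guinea pigs dosed sc 4 h before exposure to aerosolized PGD2 (0.6 mg/mL). Airway resistance recorded as Penh (enhanced pause) in response to the challenge. n = 4 animals per group.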

[9] = Plasma concentration in guinea pig at 0.3 mg/kg, sc after 4 hrs; type: ADME, organism-based, Cavia porcellus; set-up: dose 0.3 mg/kg, route subcutaneous; procedure, shortened: as §2
[10] = Plasma concentration in guinea pig at 3 mg/kg, sc after 4 hrs; type: ADME, organism-based, Cavia porcellus; set-up: dose 3 mg/kg, route subcutaneous; procedure, shortened: as §2
[11] = Clearance in rat at 0.5 mg/kg, iv; type: ADME, organism-based; set-up: dose 0.5 mg/kg, route intravenous; settings: in vivo
[12] = Mean residence time in cynomolgus monkey; type: ADME, organism-based, Macaca fascicularis; settings: in vivo
[13] = Inhibition of CYP450; type: ADME
[14] = Volume of distribution at steady state in rat; type: ADME, organism-based; settings: in vivo, read-out: Vdss
[15] = Volume of distribution at steady state in cynomolgus monkey; type: ADME, organism-based, Macaca fascicularis; settings: in vivo, read-out: Vdss
[16] = Oral bioavailability in dog at 2 mg/kg; type: ADME, organism-based, Canis lupus familiaris; settings: in vivo
[17] = Clearance in dog at 0.5 mg/kg, iv; type: ADME, organism-based, Canis lupus familiaris; set-up: dose 0.5 mg/kg, route intravenous; settings: in vivo
[18] = Plasma concentration in guinea pig at 0.1 mg/kg, sc after 4 hrs; type: ADME, organism-based, Cavia porcellus; set-up: dose 0.1 mg/kg, route subcutaneous; procedure, shortened: as §2
[19] = Volume of distribution at steady state in dog; type: ADME, organism-based, Canis lupus familiaris; settings: in vivo, read-out: Vdss
[20] = Mean residence time in dog; type: ADME, organism-based, Canis lupus familiaris; settings: in vivo
[21] = Oral bioavailability in rat at 2 mg/kg; type: ADME, organism-based; settings: in vivo
[22] = Oral bioavailability in cynomolgus monkey at 2 mg/kg; type: ADME, organism-based, Macaca fascicularis; settings: in vivo
Cavia porcellus [23] = experiment: Inhibition of PGD2-induced airway constriction in guinea pig model at 0.1 to 10 mg/kg, sc administered 4 hrs prior to aerosolized PGD2 challenge; type: functional, organism-based; procedure, shortened: as §3
[24] = Mean residence time in rat; type: ADME, organism-based; settings: in vivo
[25] = Clearance in cynomolgus monkey at 0.5 mg/kg, iv; type: ADME, organism-based, Macaca fascicularis; set-up: dose 0.5 mg/kg, route intravenous; settings: in vivo

| Compound | IC50 [1] [nM] | IC50 [2] [nM] | IC50 [3] [nM] | IC50 [4] [nM] | other results |
| --- | --- | --- | --- | --- | --- |
| CCCCNC(=O)c1ccc(Oc2ccc(CC(=O)O)cc2OC)c(NS(=O)(=O)c2ccc(C(F)(F)F)cc2Cl)c1 | 21 | 190 | – | – | – |
| CCCCNC(=O)c1ccc(Oc2ccc(CC(=O)O)cc2F)c(NS(=O)(=O)c2ccc(Cl)cc2Cl)c1 | 30 | 440 | 110 | 7 | – |
| O=C(O)Cc1cc(F)c(Oc2ccc(C(=O)NC3CCC3)cc2NS(=O)(=O)c2ccc(C(F)(F)F)cc2Cl)cc1F | 9 | 22 | 41 | 13 | – |
| COc1cc(CC(=O)O)ccc1Oc1ccc(C(=O)NC2CCC2)cc1NS(=O)(=O)c1ccc(C(F)(F)F)cc1Cl | 13 | 45 | 13 | 4 | – |
| CC(C)(C)NC(=O)c1ccc(Oc2ccc(CC(=O)O)cc2Cl)c(NS(=O)(=O)c2ccc(Cl)cc2Cl)c1 | 15 | 230 | 12 | 5 | – |
| CCCCNC(=O)c1ccc(Oc2ccc(CC(=O)O)cc2C)c(NS(=O)(=O)c2ccc(Cl)cc2Cl)c1 | 6 | 230 | 26 | 3 | – |
| CCCCNC(=O)c1ccc(Oc2ccc(CC(=O)O)cc2Cl)c(NS(=O)(=O)c2ccc(Cl)cc2Cl)c1 | 8 | 1330 | 90 | 6 | – |
| CC(C)(C)NC(=O)c1ccc(Oc2ccc(CC(=O)O)cc2Cl)c(NS(=O)(=O)c2ccc(Cl)cc2)c1 | 46 | 450 | 15 | 9 | – |
| CC(C)(C)NC(=O)c1ccc(Oc2cc(F)c(CC(=O)O)cc2Cl)c(NS(=O)(=O)c2ccc(OC(F)(F)F)cc2Cl)c1 | 14 | – | 19 | 9 | – |
| COc1cc(CC(=O)O)ccc1Oc1ccc(C(=O)NC2CC2)cc1NS(=O)(=O)c1ccc(Cl)cc1Cl | – | 1030 | – | – | – |
| O=C(O)Cc1ccc(Oc2ccc(C(=O)NC3CC3)cc2NS(=O)(=O)c2ccc(Cl)cc2Cl)c(Cl)c1 | 14 | 220 | 25 | 7 | – |
| CCCCNC(=O)c1ccc(Oc2ccc(CC(=O)O)cc2OC)c(NS(=O)(=O)c2c(Cl)cccc2Cl)c1 | > 10000 | – | – | – | – |
| CCCCNC(=O)c1ccc(Oc2ccc(CC(=O)O)cc2C#N)c(NS(=O)(=O)c2ccc(Cl)cc2Cl)c1 | 310 | – | 210 | 18 | – |
| O=C(O)Cc1ccc(Oc2ccc(C(=O)NC3CCC3)cc2NS(=O)(=O)c2ccc(Cl)cc2)c(Cl)c1 | 16 | 85 | 12 | 6 | – |
| CCCCNC(=O)c1ccc(Oc2ccc(CC(=O)O)cc2OC)c(NS(=O)(=O)c2ccc(Cl)cc2Cl)c1 | – | – | – | – | concentration at 4 h [5]: 152 nM; Kb [6]: 82 nM; concentration at 4 h [7]: 939 nM; inhibition (Cavia porcellus [8]): Active; concentration at 4 h [9]: 117 nM; concentration at 4 h [10]: 688 nM |
| O=C(O)Cc1cc(Cl)c(Oc2ccc(C(=O)NC3CCC3)cc2NS(=O)(=O)c2ccc(OC(F)(F)F)cc2Cl)cc1F | 10 | 19 | 8 | 5 | – |
| CCCCNC(=O)c1ccc(Oc2ccc(CC(=O)O)cc2OC)c(NS(=O)(=O)c2ccc(Cl)c(Cl)c2)c1 | 21 | 120 | – | – | – |
| CCCCNC(=O)c1ccc(Oc2ccc(CC(=O)O)cc2OC)c(NS(=O)(=O)c2cccc(Cl)c2Cl)c1 | 520 | 2340 | – | – | – |
| CC(C)(C)NC(=O)c1ccc(Oc2cc(F)c(CC(=O)O)cc2Cl)c(NS(=O)(=O)c2ccc(C3CC3)cc2Cl)c1 [VIDUPIPRANT] | 4 | 35 | – | – | concentration at 4 h [5]: 77 nM; Kb [6]: 5 nM; clearance [11]: 3.17 mL/min/kg; MRT [12]: 1 h; concentration at 4 h [7]: 1400 nM; inhibition (INH) [13]: Not Active; Vd [14]: 0.71 L/kg; Vd [15]: 0.97 L/kg; bioavailability [16]: 100%; clearance [17]: 15 mL/min/kg; concentration at 4 h [9]: 40 nM; concentration at 4 h [18]: 32 nM; Vd [19]: 2.72 L/kg; MRT [20]: 3 h; bioavailability [21]: 87%; bioavailability [22]: 79%; inhibition (Cavia porcellus [23]): Active; concentration at 4 h [10]: 222 nM; MRT [24]: 3.9 h; clearance [25]: 16 mL/min/kg |
| CCCCNC(=O)c1ccc(Oc2ccc(CC(=O)O)cc2OC)c(NS(=O)(=O)c2cc(Cl)cc(Cl)c2)c1 | 930 | > 10000 | – | – | – |
| CCCCNC(=O)c1ccc(Oc2ccc(CC(=O)O)cc2OC)c(NS(=O)(=O)c2cc(Cl)ccc2Cl)c1 | 50 | 3640 | – | – | – |
| O=C(O)Cc1cc(F)c(Oc2ccc(C(=O)NC3CCC3)cc2NS(=O)(=O)c2ccc(OC(F)(F)F)cc2Cl)cc1F | 20 | 42 | 53 | 25 | – |
| O=C(O)Cc1ccc(Oc2ccc(C(=O)NC3CCC3)cc2NS(=O)(=O)c2ccc(Cl)cc2Cl)c(Cl)c1 | 9 | 210 | 19 | 5 | – |
| CCCCNC(=O)c1ccc(Oc2cc(F)c(CC(=O)O)cc2F)c(NS(=O)(=O)c2ccc(Cl)cc2Cl)c1 | 7 | 600 | – | – | – |
